Compound activity from PubChem.
B2AR ag – activates human beta-2 adrenergic receptor causing internalization | AID 504454 | response, % (test concentration not listed) | actives 0.43% (n = 340,000) | Am2.2-beta2AR cells, FAP receptor internalization, flow cytometry | P07550;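 active = response above a set limit, near 3 SD of response in nonfluorescent compounds, cut at about 42% in these data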
Target sequence (P07550 whole entry, looked up): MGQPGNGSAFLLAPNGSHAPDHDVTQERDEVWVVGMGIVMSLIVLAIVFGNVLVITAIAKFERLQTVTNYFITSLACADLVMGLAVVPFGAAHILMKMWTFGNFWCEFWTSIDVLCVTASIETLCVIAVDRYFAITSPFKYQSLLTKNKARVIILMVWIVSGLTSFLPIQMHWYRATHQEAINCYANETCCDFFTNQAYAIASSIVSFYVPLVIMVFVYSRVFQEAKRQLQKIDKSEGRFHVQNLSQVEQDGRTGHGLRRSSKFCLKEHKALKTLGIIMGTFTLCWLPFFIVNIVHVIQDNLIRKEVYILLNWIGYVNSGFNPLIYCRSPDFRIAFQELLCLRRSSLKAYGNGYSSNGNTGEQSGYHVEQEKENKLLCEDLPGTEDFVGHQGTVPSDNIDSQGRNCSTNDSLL
TAAR1 antagonist – human TAAR1 antagonism | Q96RJ0 | inhibition, % at 3 µM | CHO RD-HGA16 TAAR1, Fluo-8 calcium fluorescence, antagonist | actives 1.5% (n = 360,000);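 active = inhibition above a per-plate cutoff, the mean inhibition of test compounds on that plate plus 3 SD, cut at about 49% in these data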
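System: RD-HGA16 CHO cells with stable hTAAR1 and Gα16 | Probe or stimulus: EC80 β-phenethylamine stimulus | Dosing: 3 µM, single point | Times: Dye loading 75 min at 37 °C, then 30 min room temperature | Measured by: Fluo-8 calcium-sensitive fluorescence | Read-out basis: % inhibition of agonist calcium response | Replicates: n of 1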
TAAR1 agonist – agonists of human TAAR1 | actives 0.99% (n = 360,000) | Q96RJ0 | activation, % at 3 µM | AID 624467 | CHO RD-HGA16 TAAR1, Fluo-8 calcium fluorescence; vehicle wells 0%, saturating PEA agonist 100%;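 active = activation above the mean activation of all test compounds in the run plus 3 SD, cut at about 38% in these data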
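Assay system – CHO-derived RD-HGA16 cells with stable Gα16 and human TAAR1 · Compound dosing – one-point dosing at 3 µM (nominal) · Incubation – 17-24 h seeding, 75 min 37 °C dye, 30 min RT · Measured by – kinetic Fluo-8 calcium fluorescence · Control set – DMSO vehicle as 0%, PEA at EC100 as 100% · Repeats – single well for each compound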
MC4R barr agon – activates human MC4R beta-arrestin recruitment | P32245 | U2OS MC4R beta-arrestin complementation, luminescence; percent of melanotan II response, DMSO zero | activation, % at 8.9 µM | actives 0.98% (n = 360,000) | AID 540308;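 active = activation above a per-plate cutoff, the mean activation of sample wells on that plate plus 3 SD, cut at about 8% in these data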
m5-HT2A agonist – mouse HTR2A agonism via beta-arrestin recruitment. P35363. CHO-K1 mHTR2A beta-arrestin complementation, luminescence; percent of 30 µM serotonin response. activation, % at 7.6 µM. actives 0.66% (n = 360,000). AID 624169;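 active = activation above a run cutoff, the mean activation of all tested compounds plus 3 SD, cut at about 14% in these data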
MC4R antag cAMP – blocks human MC4R cAMP signaling; MC4R-expressing cells, MTII-stimulated cAMP, LANCE TR-FRET; inhibition, % at 6.5 µM; actives 0.48% (n = 360,000); AID 540295;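 active = inhibition above its plate's cutoff, the mean of tested wells on that plate plus 3 SD, cut at about 29% in these data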
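System: U2OS cells stably expressing human melanocortin 4 receptor (MC4R). Reagent: Melanotan II challenge after compound preincubation. Doses: 6.5 µM. Times: 30-min compound, 1-h challenge, 1-h detection, room temperature. Measured by: TR-FRET with Eu-cAMP and labeled anti-cAMP, 671 nm. Replicates: singlicate.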
nonsel antag count – nonselective antagonist in TAAR1 antagonist counter-screen; counterscreen cell line, calcium fluorescence, antagonist mode; shares compounds with TAAR1 antagonist; actives 77% (n = 2,400); inhibition, % at 3 µM; in the data active = inhibition above about 22%;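 also: CHO-Ga16 host cells stimulated with ATP at an EC80 level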
TAAR1 ant conf – confirmation of human TAAR1 antagonists. inhibition, % at 3 µM. TAAR1-expressing cells, fluorescence antagonist read-out. actives 40% (n = 2,400). shares compounds with TAAR1 antagonist; in the data active = inhibition above about 49%;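 also: CHO-Ga16 host cells challenged with agonist PEA near its EC80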
Ga16 nonsel ag – counter-screen for TAAR1 antagonists: nonselective Ga16 agonists | actives 18% (n = 2,400) | Ga16-expressing cells, calcium fluorescence, agonist counterscreen | activation, % at 3 µM | shares compounds with TAAR1 antagonist; in the data active = activation above about 12%
TAAR1 ag counter – activates human TAAR1 in antagonist counter-screen. shares compounds with TAAR1 antagonist. hTAAR1 cell line, fluorescence activation, agonist mode. activation, % at 3 µM. actives 2% (n = 2,400). AID 651955; in the data active = activation above about 37%;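 also: CHO cells stably expressing TAAR1 with calcium dye readout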
Hits are given with their value; 0 = inactive; - = no result shown. Hits are enriched below; roughly 4.3% of the tested compounds scored in any of these assays.

SMILES	B2AR ag	TAAR1 antagonist	TAAR1 agonist	MC4R barr agon	m5-HT2A agonist	MC4R antag cAMP	nonsel antag count	TAAR1 ant conf	Ga16 nonsel ag	TAAR1 ag counter
O=C(CCC(=O)N1CCOCC1)NCCc1ccc(F)cc1	0	-	-	0	0	0	0	-	0	-
CC(C)(C)N1C(=O)c2ccc(C(=O)Nc3nccs3)cc2C1=O	0	49.1	0	0	0	0	0	0	0	0
COc1cccc(NC(=O)COc2cccc(-n3cnnn3)c2)c1	0	0	0	0	0	0	-	-	-	-
O=C(COc1cccc(NC(=O)c2cccc([N+](=O)[O-])c2)c1)c1ccc(F)cc1	0	78	0	0	0	0	38	58	12	0
CCOCCn1c(=O)c2c(nc3n2CC(C)CN3Cc2ccccc2)n(C)c1=O (configuration not stated)	0	0	0	0	0	0	-	-	-	-
CCOC(=O)[C@@H]1CSCCS(=O)(=O)N1C(=O)[C@H](CC(C)C)NC(=O)OC(C)(C)C	-	0	0	-	-	-	-	-	-	-
COC(=O)c1ccc(NC(=O)CSc2nnnn2C2CCCCC2)cc1	0	65	0	0	0	0	0	0	0	0
CC(=O)Nc1ccc(SCC(=O)c2c(N)n(Cc3ccccc3)c(=O)n(C)c2=O)cc1	0	77	0	0	0	0	30	0	13	0
CC(NC(=O)COC(=O)c1cccs1)c1ccccc1 (configuration not stated)	0	0	0	0	0	0	-	-	-	-
O=C(NCc1ccccc1)C(c1ccc(O)cc1)N(C(=O)c1cnccn1)c1ccccc1 (configuration not stated)	0	62.7	0	0	0	0	33.7	52.6	0	0
CCN1C(=O)C(CC(=O)Nc2ccc(OC)cc2)N(CCc2ccc(F)cc2)C1=S (configuration not stated)	0	69	0	0	0	0	42	59	13	0
COc1ccccc1N(C)S(=O)(=O)c1ccc(C(=O)OC(C)C(=O)NCc2ccc3c(c2)OCO3)cc1 (configuration not stated)	0	56	0	0	0	0	36	56	12	0
Nc1cc(Cl)ccc1C(=O)OCC(=O)NC1CCCCC1	0	102	0	0	0	0	0	0	0	0
COc1ccccc1OC(=O)c1cc2ccccc2oc1=O	0	0	0	0	0	0	-	-	-	-
CCc1cc(=O)oc2cc3oc(C)c(C)c3cc12	0	0	0	0	0	0	-	-	-	-
C=CCn1c(SCc2c(C)noc2C)nc2cc(C(=O)O)ccc2c1=O	0	75.8	0	0	0	0	0	0	0	0
C=C(C)C1CC=C(C)/C(=N/NC(=O)COc2ccc(C)cc2)C1 (configuration not stated)	0	0	0	0	0	0	-	-	-	-
O=C(CCN1C(=O)CSc2ccccc21)Nc1ccc(C(F)(F)F)cc1	0	62	0	0	0	0	0	0	0	0
COc1ccc(CCNc2oc(Cc3ccccc3)nc2C#N)cc1OC	0	0	0	0	0	0	-	-	-	-
Cc1cc(C)cc(NC(=O)Nc2ccc3c(c2)N(C)C(=O)CS3)c1	0	82	0	0	0	0	43	51	0	0
O=S1(=O)N[C@@H](Cc2ccccc2)COc2cccc(N3CCCC3)c21	-	0	0	-	-	-	-	-	-	-
C/C(=N\NC(=O)COc1ccccc1[N+](=O)[O-])c1cccc(NC(=O)c2ccncc2)c1	0	86.3	0	0	0	0	38.1	58.3	15.3	0
C=CCOC(=O)C(C#N)c1nc2ccccc2nc1N1CCN(Cc2ccccc2)CC1 (configuration not stated)	0	0	0	0	0	0	-	-	-	-
Cc1ccc(C)c(N2CCN(C(=O)c3ccc(CSc4nc5ccncc5[nH]4)cc3)CC2)c1	0	50.1	0	0	0	0	36.4	0	12.2	0
C=CCOC(=O)C1=C(C)NC(SCC(=O)Nc2nccs2)=C(C#N)C1c1cccs1 (configuration not stated)	0	53	0	0	0	0	0	0	0	0
SMILES	B2AR ag	TAAR1 antagonist	TAAR1 agonist	MC4R barr agon	m5-HT2A agonist	MC4R antag cAMP	nonsel antag count	TAAR1 ant conf	Ga16 nonsel ag	TAAR1 ag counter
COc1ccc(-n2nc(C(=O)NCC(=O)Nc3cc(OC)c(OC)c(OC)c3)c3ccccc3c2=O)cc1	0	58	0	0	0	0	28	51	0	0
COC(=O)C1=C(C)N(C)C(=NCc2cc(OC)c(OC)c(OC)c2)NC1c1ccc(C(F)(F)F)cc1 (configuration not stated)	-	0	0	-	-	-	-	-	-	-
COc1ccc(-c2[nH]c(-c3ccccc3)nc2SCC(=O)Nc2nccs2)cc1	0	49	0	0	0	0	0	0	0	0
Nc1c(C(=O)NCC2CCCO2)sc2nc3c(c(-c4ccco4)c12)CC/C3=C\c1ccco1 (configuration not stated)	0	52.9	0	0	0	0	0	0	0	0
O=[N+]([O-])c1ccc(N/N=C/c2ccccc2O)cc1	0	79	0	0	0	0	27	84	0	52
COC(=O)c1cccc(C(=O)N2CCCC(C(=O)c3ccccc3OC)C2)c1 (configuration not stated)	0	0	0	0	0	0	-	-	-	-
COc1ccc(-n2c(CSc3ccc(Cl)cc3)n[nH]c2=S)cc1	-	0	0	-	-	-	-	-	-	-
CCN=C(NCC)SC1CC(=O)N(c2ccc(F)cc2)C1=O (configuration not stated)	0	89.7	0	0	0	0	28.1	56.9	0	0
NC(=O)c1ncn([C@@H]2O[C@H](C(=O)N[C@H](Cc3ccccc3)C(=O)N3CCN(CC(=O)Nc4ccccn4)CC3)[C@@H](O)[C@H]2O)n1	-	0	0	-	-	-	-	-	-	-
Cc1ccc(C)c(OCC(=O)Nc2cc(NC(=O)COc3cc(C)ccc3C)cc(C(=O)O)c2)c1	0	0	0	0	0	0	-	-	-	-
COc1ccc(-c2cnc(SCC(=O)Nc3cc(C)on3)n2Cc2ccco2)cc1	0	0	0	0	0	0	-	-	-	-
COc1ccc(CCNC(=O)Nc2nc(C(N)COCc3ccccc3)cs2)cc1OC (configuration not stated)	-	0	0	0	0	0	-	-	-	-
O=C(Cc1n[nH]c(=O)c2ccccc12)OCC(=O)N(Cc1ccccc1)Cc1ccccc1	0	57	0	0	0	0	0	0	0	0
CCN=C1SC(C(=O)Nc2ccc(Cl)c(Cl)c2)CC(=O)N1CC (configuration not stated)	0	80.3	0	0	0	0	44.2	65.9	13.3	0
CCN=C1NC(c2ccc(F)cc2)C(C(=O)OC)=C(C)N1Cc1ccc(C(F)(F)F)cc1 (configuration not stated)	-	0	0	-	-	-	-	-	-	-
